In the library only some 3.5% were active in any assay of this set; here they are far more common.
MrgX1 ag = agonists of human MrgX1 receptor, primary screen, HEK293 cells, Fluo-4 calcium flux. Mas-related G-protein coupled receptor member X1 (Homo sapiens), Q96LB2. AID 588627, 2011. B-score at 10 µM. Fluo-4 calcium fluorescence, agonist mode; hits give high values. actives 0.44% (n = 310,000);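 active = calcium response B-score plate-corrected fluorescence ratio at least 3 library SD, with starting fluorescence B-score inside 5 SD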
Target sequence (Q96LB2 whole entry, looked up): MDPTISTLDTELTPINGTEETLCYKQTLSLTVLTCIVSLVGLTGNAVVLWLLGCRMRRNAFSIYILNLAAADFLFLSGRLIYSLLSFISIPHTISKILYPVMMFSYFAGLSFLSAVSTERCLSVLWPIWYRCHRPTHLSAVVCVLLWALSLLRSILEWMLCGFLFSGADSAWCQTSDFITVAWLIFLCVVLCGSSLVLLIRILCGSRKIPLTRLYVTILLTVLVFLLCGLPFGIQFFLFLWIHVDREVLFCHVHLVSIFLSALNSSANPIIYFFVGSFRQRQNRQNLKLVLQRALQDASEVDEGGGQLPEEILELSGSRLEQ
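Test system: HEK293 cells stably expressing human MrgX1 receptor; Input: fifteen thousand cells per well; Dosing: compound delivered in addition one of three; Schedule: overnight seeding, then 1 h dark dye loading; Technique: Fluo-4 NW calcium fluorescence; Measure: B-scored fluorescence response ratio; Controls: positive and negative controls per plate.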
RGS4 pot = RGS4 potentiators or activators, primary screen, cell-based, HEK293 M3R inducible RGS4, calcium flux; carbachol calcium flux Fluo4; hits give low values; actives 0.92% (n = 310,000); AID 463111, 2010; B-score at 10 µM;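 active = B-score of the integrated calcium signal more than 4 SD below the library mean, with starting fluorescence not abnormally high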;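 note: negative B-score means reduced calcium response which marks RGS4 activation or potentiation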
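Reagent: ECmax carbachol challenge; Test system: M3R-expressing HEK293 line, RGS4 induced by doxycycline; Schedule: overnight RGS4 induction, 30 min dye load 37 °C, 20 min compound RT; Detection: calcium dye Fluo4 fluorescence; Read-out: Agonist-evoked peak-minus-minimum fluorescence over baseline, integrated ratio, B score.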
MrgX1 PAM = positive allosteric modulators of MrgX1, primary screen, HEK293 cells, Fluo-4 calcium flux. actives 0.63% (n = 310,000). B-score at 10 µM. FDSS; hits give high values. AID 588675, 2011. Mas-related G-protein coupled receptor member X1 (Homo sapiens), Q96LB2;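 active = plate-corrected calcium response at least 3 library SD above typical, normal starting fluorescence, not activating the receptor alone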;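 note: compound read alongside a low EC10 to EC30 dose of BAM8-22 agonist; peak minus trough fluorescence over baseline measured at the second addition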
MrgX1 antag = antagonists of human MrgX1 receptor, primary screen, HEK293 cells, Fluo-4 calcium flux; actives 1.3% (n = 310,000); B-score at 10 µM; BAM8-22 antagonism; hits give low values;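 active = calcium-response B-score plate-corrected more than 3 library SD below zero, starting fluorescence within 5 deviations, no agonist response on first addition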;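 note: peak minus trough fluorescence over baseline after final BAM8-22 challenge near maximal dose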
RGS4 inh = RGS4 inhibitors, primary screen, cell-based, HEK293 M3R inducible RGS4, calcium flux; Fluo-4 calcium flux; hits give high values; triggered by carbachol at its EC20; B-score at 10 µM; actives 0.45% (n = 310,000); AID 463165, 2010;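 active = B-score, a plate-corrected calcium signal, over three deviations above library mean, with baseline fluorescence within five deviations of library mean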;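 note: RGS4 expression induced by doxycycline in cells with stable M3 receptor; B-score is computed from the integrated fluorescence ratio over baseline after carbachol; higher B-score means a larger calcium signal and so more RGS4 inhibition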
Target sequence (P49798 whole entry, looked up): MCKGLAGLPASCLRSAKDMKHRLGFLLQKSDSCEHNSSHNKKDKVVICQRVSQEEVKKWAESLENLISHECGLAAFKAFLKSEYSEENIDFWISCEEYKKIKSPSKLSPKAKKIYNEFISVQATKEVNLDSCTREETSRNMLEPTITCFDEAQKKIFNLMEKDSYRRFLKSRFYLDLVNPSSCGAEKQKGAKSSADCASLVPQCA
Of the large screens only hits and unclear results are named; the others gave an inactive call.

CCCc1nc2ccc(NC(=O)c3ccco3)cc2c(=O)n1Cc1ccc(Cl)cc1	MrgX1 antag -6.7
CCCCCCc1cc2cc(-c3nnc(-c4ccccc4OC)o3)c(=O)oc2cc1O	none
COc1ccccc1Oc1ccc(S(=O)(=O)N2CCCC2)cc1	MrgX1 antag -6.1
COc1ccc(-n2ccn(CC(=O)Nc3ccc(OC)cc3OC)c(=O)c2=O)cc1	none
CN(CC(=O)NCc1ccc(F)cc1)CC(=O)Nc1ccc(Cl)c(C(F)(F)F)c1	MrgX1 antag -5.55
O=[N+]([O-])c1ccc(N2CCN(C(=S)Nc3ccccc3)CC2)cc1	MrgX1 PAM 7.5
COc1ccc(CCNC(=O)c2ccc3c(c2)NC(=O)C(CSCc2cc(C)ccc2C)N3)cc1OC (stereo unspecified)	MrgX1 ag 27.5
COC(=O)Cn1cc(C(=O)C(C)(C)C)c2ccccc21	none
COc1ccc(-c2noc3c2-c2nc(-c4c(F)cccc4F)sc2CC3)cc1	none
CCOc1ccc(NC(=O)CSc2nnc(-c3ccncc3)n2CC2CCCO2)cc1 (stereo unspecified)	MrgX1 antag -6.7
O=C(CO/N=C1\CCCc2nonc21)Nc1ccccc1Cl	MrgX1 PAM 14
COc1ccccc1OCCCCN1CCN(C(c2ccccc2)c2ccccc2)CC1	RGS4 pot -8.11
O=C1c2ccccc2C(=O)c2c1ccc(C(=O)N1CCCCC1)c2NCCO	MrgX1 PAM 7
N#C/C(=C\c1ccc[nH]1)C(=O)NCC1CCCO1 (stereo unspecified)	MrgX1 PAM 7.83
COc1ccccc1N(CC(=O)N1CCN(c2ccc(F)cc2)CC1)S(=O)(=O)c1ccc(C)cc1	none
CCN1CCN(Cc2c(O)ccc3c2O/C(=C\c2ccc(C)cc2)C3=O)CC1	none
S=c1[nH]nc(-c2n[nH]c3c2CCC3)n1/N=C/C=C/c1ccccc1	none
Cc1cccc(-n2c(C)cc(C=C3C(=O)c4ccccc4C3=O)c2C)c1	RGS4 pot -10
O=C(c1ccc2nsnc2c1)N1CCN(c2ccc([N+](=O)[O-])cc2)CC1	none
COc1cccc2cc(-c3cn4cccc(C)c4n3)c(=O)oc12	MrgX1 ag 38.3
Oc1cccc(Nc2nc(NCC3CCCO3)c3ccccc3n2)c1 (stereo unspecified)	none
Cc1ccc2c(c1)C=CC(C)(C)S2=O (stereo unspecified)	none
O=C(/C=C/c1ccco1)NC(=S)Nc1ccccc1	MrgX1 PAM 12.9
O=C(O)Cc1sc(N/N=C\c2ccncc2)nc1-c1ccccc1	MrgX1 antag -5.8
COc1ccc(N2C(=O)CSC2c2ccc([N+](=O)[O-])cc2)cc1 (stereo unspecified)	none
Cc1ccc(CC(=O)NCCN2CCOCC2)cc1	none
COCc1nnc(NC(=O)C2CC(=O)N(C3CCCC3)C2)s1 (stereo unspecified)	none
CCOc1ccc(-c2noc(CCC(=O)NCCc3ccccc3)n2)cc1OC	none
CC1(C)Cc2[nH]c3ccccc3c2C(C)(C)N1	none
CN(C(=O)c1cc(COc2ccc(F)cc2Cl)on1)C1CCCc2ccccc21 (stereo unspecified)	RGS4 pot -7.2
COc1ccccc1/C=c1\sc2nc(-c3ccco3)nn2c1=O	none
COc1ccc(C2=NOC(C(=O)NCCCN3CCOCC3)C2)cc1 (stereo unspecified)	MrgX1 antag -5.1
Nc1ccccc1C#Cc1cnccn1	none
COc1ccc(CSC(=N)N)cc1[N+](=O)[O-]	MrgX1 ag 39
COc1cc(/C=C2\SC(=S)N(N(C)c3ccccc3)C2=O)ccc1O	MrgX1 ag 34
COc1ccc(CCNS(=O)(=O)c2ccc(-n3cnnn3)cc2)cc1OC	none
C#CCOCCOCCOCCNc1nc(N2CCN(C(=O)CCCCCCCCCCNC(=O)[C@H]([C@@H](C)CC)n3cc(CCCCN=C(N)N)nn3)CC2)nc(N2CCN(C(=O)CCCCCCCCCCNC(=O)[C@H](CCCN=C(N)N)n3cc(C[C@@H](C)CC)nn3)CC2)n1	MrgX1 ag 33 (no result: RGS4 pot, RGS4 inh)
CCCOc1cccc(C(=O)NCCNC(=O)c2ccc(C)nc2)c1	none
CCN(CC)CCOCCOC(=O)C1(c2ccccc2)CCCC1	none
CCc1nnc(NC(=O)Cc2ccc(Br)cc2)s1	none
CS(=O)(=O)c1cnc(-c2cccnc2)nc1N	none
CCOCCOC(=O)C(C)Oc1ccc(Oc2ncc(Cl)cc2Cl)cc1 (stereo unspecified)	none
NC(=S)NN=C1c2cc(OCCN3CCOCC3)ccc2-c2ccc(OCCN3CCOCC3)cc21	RGS4 pot -7.38
COc1ccc(CCNC(=O)CCNC(=O)N2CC(=O)Nc3ccccc32)cc1OC	none
O=C(/C=C/c1ccccc1)CC(O)(c1ccccc1)C(F)(F)F (stereo unspecified)	RGS4 pot -10
C=CCSC1=C(C#N)C2(CCCCC2)C(C#N)C(=O)N1 (stereo unspecified)	MrgX1 antag -7.7
N#C/C(=C(/O)COc1ccccc1)c1nc2ccccc2s1	none
N=c1c(-c2nc3ccccc3[nH]2)cc(C(=O)c2cccs2)nn1-c1ccccc1	RGS4 pot -8.56
COc1ccc(Oc2ccc(/C=C/C(=O)c3ccc(O)cc3)cc2[N+](=O)[O-])cc1	MrgX1 antag -5.38
CC(C)(C)C(=O)Nc1c2c(nn1-c1ccccc1)CSC2	none
COCCNC(=O)c1sc2nc(-c3ccccc3)cn2c1C	none
COc1ccc2nc(C)cc(SCC(=O)N/N=C/c3cccc4ccccc34)c2c1	none
COc1nccnc1NS(=O)(=O)c1ccc(N/C=C2\CCCCC2=O)cc1	none
CN(NC(=O)c1ccccc1F)c1ccc([N+](=O)[O-])cn1	none
Cc1oc(-c2cccc(Cl)c2)nc1CN1CCCC(C(=O)NC(C)c2ccc3c(c2)OCCO3)C1 (stereo unspecified)	RGS4 pot -6.96
CCN(Cc1ccccc1)c1ccc(/C=N/N=C(N)N)cc1	MrgX1 antag -5.5
CC(=O)CCc1oc2c([N+](=O)[O-])cccc2c1-c1ccc(C)o1	none
COc1cc(NS(=O)(=O)c2ccc(NC(C)=O)cc2)nc(OC)n1	none
CC(C)CS(=O)(=O)C1=NSC2=NC(=O)/C(=C\c3ccc(OC(=O)c4ccco4)cc3)C(=N)N21	MrgX1 PAM 14.7
CCS(=O)(=O)C1=NSC2=NC(=O)/C(=C\c3ccc(OC(=O)c4ccco4)cc3)C(=N)N21	MrgX1 PAM 19
N#Cc1nc(-c2ccc(F)cc2)oc1NCc1ccccc1	none
COCc1c(Br)c(C)nc(OCC(=O)N/N=C/c2cc(C)n(-c3ccc([N+](=O)[O-])cc3)c2C)c1C#N	RGS4 pot -7.9
CCCn1c(NCc2ccccn2)nc2ccccc21	none
